From ChEMBL document CHEMBL1126561, “Synthesis and biological evaluation of N4-substituted imidazo- and v-triazolo[4,5-d]pyridazine nucleosides” (J Med Chem, 1993) come the findings set out here.

For orientation: Inhibition means how much of the control response was suppressed. Read a low Inhibition as a response near the control. A word on the inhibition: it is the change of the read-out against control, counted positive when it falls.

The species entered for assay [1] is Homo sapiens. The experiment in a line: Evaluated for inhibition of adenosine accumulation in human erythrocytes at the concentration of 10 uM of compound. The assay is classed as functional. The method in brief:
(§1)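 Inhibitor-stop assay of human erythrocytes (10% suspension, v/v) at room temperature. Analogue (up to 10 μM) was preincubated with triplicate cell aliquots for 10 min, then [8-¹⁴C]adenosine was added (final 10 μM). Uptake was stopped after 0.5 s with ice-cold 750 μM dilazep and centrifugation through oil. Cell radioactivity was counted, corrected for extracellular trapping.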

Assay [2] is filed under the species Homo sapiens. The experiment in a line: Compound was tested for the inhibition of adenosine transport into human erythrocytes. The assay is classed as functional. In short, it runs like this: as §1
In assay [3] the test system is B16. The experiment in a line: Compound was tested in vitro for growth inhibitory activity against B16 melanoma cell line. The assay is classed as functional. The conditions noted are these: Mus musculus, read-out: ID50 (the source's name). The method in brief: (§2)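 B16 melanoma cells in RPMI-1640 with 15% heat-inactivated FBS and antibiotics, seeded at 2-3 × 10³ cells/well on day 0. Graded analogue (12 concentrations) added day 1, then 3 days at 37 °C. MTT 4 h, formazan dissolved in acidic isopropanol, absorbance read. ID50 from curve fit, eight determinations per concentration.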

Assay [4] concerns the target T1, Adenosine deaminase (Bos taurus) (UniProt P56658).
T1 sequence (whole entry): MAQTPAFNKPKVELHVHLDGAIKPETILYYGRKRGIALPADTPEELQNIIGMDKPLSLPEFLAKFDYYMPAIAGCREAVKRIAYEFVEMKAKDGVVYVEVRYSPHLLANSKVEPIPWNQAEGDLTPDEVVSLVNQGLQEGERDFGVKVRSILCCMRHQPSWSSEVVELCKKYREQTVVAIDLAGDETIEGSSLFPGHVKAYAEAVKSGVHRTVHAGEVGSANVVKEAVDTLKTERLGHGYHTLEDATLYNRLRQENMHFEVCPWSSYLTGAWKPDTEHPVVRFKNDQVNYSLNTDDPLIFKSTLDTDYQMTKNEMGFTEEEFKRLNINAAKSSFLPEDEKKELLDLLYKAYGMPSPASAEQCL
The experiment in a line: Tested for percentage inhibition against adenosine deaminase at the concentration 100 uM. The method in brief: (§3)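 Calf intestinal mucosa ADA (0.003 unit) in 1 mL of 50 mM potassium phosphate, pH 7.4, at 30 °C. Substrate was 25 μM adenosine, about Km. Analogue tested at 100 μM, reported as percent inhibition.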

Assay [5] concerns the target T1, Adenosine deaminase (Bos taurus). The experiment in a line: Tested for inhibition against calf intestinal mucosa adenosine deaminase (ADA). Particulars: concentration not given here. The assay is classed as tissue-based. In short, it runs like this:
as §3

The subject of assay [6] is L1210 (1565). The experiment in a line: Tested in vitro inhibitory activity against murine L 1210 leukemia cells line. The assay is classed as functional. Particulars: Mus musculus, read-out: ID50 (the source's name). The method in brief:
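L1210 cells in RPMI-1640 with 10% heat-inactivated FBS plus mercaptoethanol (doubling time 12 h); 1 × 10^3 cells seeded day 0, graded analogue concentrations added day 1, cultured 3 days at 37 °C. Growth read by MTT reduction (4 h), formazan in acidic isopropanol; ID50 fitted from 12 concentrations × eight determinations.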

Assay [7] deals with B16. Put plainly: Tested in vitro inhibitory activity against murine B16 melanoma cells line. The assay is classed as functional. The conditions noted are these: Mus musculus, read-out: ID50 (the source's name). The method in brief: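 B16 cells maintained in RPMI-1640 with 15% heat-inactivated FBS and antibiotics (doubling time 21 h); 2-3 × 10^3 cells seeded day 0, graded analogue concentrations added day 1, 3 days at 37 °C. MTT 4 h, formazan solubilized in acidic isopropanol, absorbance read; ID50 from curve fit of 12 concentrations, eight determinations each.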

Assay [8] relates to L1210 (1565). The experiment in a line: Compound was tested in vitro for growth inhibitory activity against murine L1210 leukemia cell line. The assay is classed as functional. Particulars: Mus musculus, read-out: ID50 (the source's name). In short, it runs like this:
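Murine L1210 cells in RPMI-1640 with 10% heat-inactivated FBS and mercaptoethanol, seeded at 1 × 10³ cells/well on day 0. Graded analogue (12 concentrations) added day 1, then 3 days at 37 °C. MTT 4 h, formazan dissolved in acidic isopropanol, absorbance read. ID50 from curve fit, eight determinations per concentration.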

The test system of assay [9] is B16. Put plainly: Compound was tested in vitro for growth inhibitory activity against murine B16 melanoma cell line. The assay is classed as functional. The conditions noted are these: Mus musculus, read-out: ID50 (the source's name). The method in brief: as §2

Converted amounts (≈) assume the structure as drawn.

Molecule `OC[C@H]1OC(n2cnc3c(NCc4ccccc4)nncc32)[C@H](O)[C@@H]1O` (stereo partly specified) had an Inhibition in assay [1] of 45%.

Molecule `OC[C@H]1OC(n2nnc3c(NCc4ccccc4)nncc32)[C@H](O)[C@@H]1O` (stereo partly specified) yielded an Inhibition in assay [2] of 34%. The IC50 in assay [3] worked out at 35.8 µg/mL (≈ 99.9 µM).

`Nc1nncc2c1ncn2[C@@H]1O[C@H](CO)[C@@H](O)[C@H]1O` showed an inhibition in assay [4] of 15%.

The molecule `Nc1nncc2c1nnn2C1O[C@H](CO)[C@@H](O)[C@H]1O` (stereo partly specified) had an inhibition in assay [5] of 7%.

As to `Nc1ccn([C@@H]2O[C@H](CO)[C@@H](O)[C@@H]2O)c(=O)n1` [CYTARABINE], the IC50 in assay [6] and in [7] was less than 0.1 µg/mL in each case.

For the molecule `O=c1[nH]cc(F)c(=O)[nH]1` [FLUOROURACIL], the IC50 in [6] and in [7] was less than 0.1 µg/mL each time.

For `CN(Cc1cnc2nc(N)nc(N)c2n1)c1ccc(C(=O)N[C@@H](CCC(=O)O)C(=O)O)cc1` [METHOTREXATE], the IC50 in assay [8] and in assay [9] was less than 0.1 µg/mL each time.
